Laboratory results taken from ChEMBL document CHEMBL4024777, “Discovery of LY3104607: A Potent and Selective G Protein-Coupled Receptor 40 (GPR40) Agonist with Optimized Pharmacokinetic Properties to Support Once Daily Oral Treatment in Patients with Type 2 Diabetes Mellitus” (J Med Chem, 2018).
In brackets after ≈: the same amount, converted by molar mass.

Tests used:
[1] = target: T1, Free fatty acid receptor 1 (Homo sapiens, UniProt O14842); experiment: Competitive displacement of [3H]-TAK-875 from full length human recombinant GPR40 expressed in HEK293 cell membranes after 2 hrs by scintillation counting
T1 sequence (O14842 whole entry): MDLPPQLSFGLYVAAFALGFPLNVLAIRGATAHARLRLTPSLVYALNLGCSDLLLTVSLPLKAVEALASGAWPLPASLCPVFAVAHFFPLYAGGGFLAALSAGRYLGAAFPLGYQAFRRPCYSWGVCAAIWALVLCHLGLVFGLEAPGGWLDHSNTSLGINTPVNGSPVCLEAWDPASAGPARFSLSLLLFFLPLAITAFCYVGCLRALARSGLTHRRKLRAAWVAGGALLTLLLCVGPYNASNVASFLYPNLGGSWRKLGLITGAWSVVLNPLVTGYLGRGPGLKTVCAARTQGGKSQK
Summary of the method: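 Binding was measured as competitive inhibition of [3H]-TAK875 (fasiglifam) binding to membranes from cells overexpressing recombinant human GPR40. Ki is reported with SEM and n.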

[2] = target: T1, Free fatty acid receptor 1; experiment: Agonist activity at human GPR40 receptor expressed in HEK293 cells assessed as increase in intracellular calcium flux after 2.5 hrs measured over 3 mins by calcium 4 dye-based FLIPR assay; assay type: functional, cell-based
Summary of the method: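 Calcium flux was read by FLIPR in cells carrying recombinant human GPR40. Percent stimulation is relative to the response to 100 µM linoleic acid. EC50 is reported with SEM and n.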

[3] = target: T1, Free fatty acid receptor 1; experiment: Agonist activity at human GPR40 receptor expressed in HEK293 cells assessed as increase in intracellular calcium flux after 2.5 hrs measured over 3 mins by calcium 4 dye-based FLIPR assay relative to linoleic acid; assay type: functional, cell-based
Summary of the method: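 Human GPR40 calcium flux was read on FLIPR. Percent stimulation is expressed against the response to 100 uM linoleic acid.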

[4] = Dissociation constant, pKa of the compound; assay type: physicochemical
[5] = Metabolic stability in rat microsomes assessed as compound metabolized after 30 mins; assay type: ADME, Microsome; conditions: read-out: Drug metabolism
Summary of the method: (§1)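 Compound incubated 30 min with liver microsomes from mouse, rat, dog or human. Percent of compound metabolized recorded, as mean (SEM, n).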

[6] = Metabolic stability in dog microsomes assessed as compound metabolized after 30 mins; assay type: ADME, Canis lupus familiaris, Microsome; conditions: read-out: Drug metabolism; summary of the method: as §1
[7] = Intrinsic clearance in human microsomes; assay type: ADME, Microsome
[8] = Intrinsic clearance in human hepatocytes; assay type: ADME, cell-based, Hepatocyte
[9] = Clearance in type 2 diabetes patient; assay type: ADME; conditions: human, in vivo
[10] = Volume of distribution in type 2 diabetes patient; assay type: ADME; conditions: human, in vivo
[11] = Aqueous solubility of the compound at pH 7.4; assay type: physicochemical
Summary of the method: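 Solubility was measured by DMSO/aqueous precipitation at pH 7.4 and reported as the last soluble concentration.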

Rattus norvegicus = experiment: Antidiabetic activity in po dosed Zucker fa/fa rat assessed as reduction in blood glucose AUC administered daily for 21 days followed by OGTT at 1 hr after compound dosing and measured 60 mins post glucose challenge by oral glucose tolerance test; assay type: functional
[12] = Drug metabolism in rat hepatocytes assessed as glucuronidation; assay type: ADME, cell-based, Hepatocyte
[13] = Drug metabolism in mouse hepatocytes assessed as glucuronidation; assay type: ADME, cell-based, Hepatocyte
[14] = Drug metabolism in dog hepatocytes assessed as glucuronidation; assay type: ADME, cell-based, Canis lupus familiaris, Hepatocyte
[15] = Drug metabolism in rat hepatocytes assessed as desmethylation; assay type: ADME, cell-based, Hepatocyte
[16] = Drug metabolism in mouse hepatocytes assessed as desmethylation; assay type: ADME, cell-based, Hepatocyte
[17] = Drug metabolism in dog hepatocytes assessed as desmethylation; assay type: ADME, cell-based, Canis lupus familiaris, Hepatocyte
[18] = Lipophilicity, log P of the compound; assay type: physicochemical; conditions: octanol/water
[19] = Metabolic stability in mouse microsomes assessed as compound metabolized after 30 mins; assay type: ADME, Microsome; conditions: read-out: Drug metabolism; summary of the method: as §1
[20] = Metabolic stability in human microsomes assessed as compound metabolized after 30 mins; assay type: ADME, Microsome; conditions: read-out: Drug metabolism; summary of the method: as §1
[21] = Drug metabolism in rat hepatocytes assessed as oxidation; assay type: ADME, cell-based, Hepatocyte
[22] = Drug metabolism in mouse hepatocytes assessed as oxidation; assay type: ADME, cell-based, Hepatocyte
[23] = Drug metabolism in dog hepatocytes assessed as oxidation; assay type: ADME, cell-based, Canis lupus familiaris, Hepatocyte
[24] = Drug metabolism in rat hepatocytes assessed as N-dealkylation; assay type: ADME, cell-based, Hepatocyte
[25] = Drug metabolism in mouse hepatocytes assessed as N-dealkylation; assay type: ADME, cell-based, Hepatocyte
[26] = Drug metabolism in dog hepatocytes assessed as N-dealkylation; assay type: ADME, cell-based, Canis lupus familiaris, Hepatocyte

CC#C[C@@H](CC(=O)O)c1ccc(OCc2ccc(CN3CCCc4cccc(OC)c43)s2)cc1
Ki [1]: 27 nM
EC50 [2]: 3 nM
%max [3]: 51%
pKa [4]: 3.4 to 6
metabolised at 0.5 h [5]: 62%
metabolised at 0.5 h [6]: 18%
K [7]: 0.0048 h⁻¹
K [8]: 0.17 h⁻¹
clearance [9]: 183 to 233 mL/min
Vd [10]: 244 to 358 L
solubility [11]: > 100 µM
ED90 (Rattus norvegicus): 3.3 mg/kg
Drug metabolism [12]: Metabolite_Detected
Drug metabolism [13]: Metabolite_Detected
Drug metabolism [14]: Metabolite_Detected
Drug metabolism [15]: Metabolite_Detected
Drug metabolism [16]: Metabolite_Detected
Drug metabolism [17]: Metabolite_Detected

CC#C[C@@H](CC(=O)O)c1ccc(OCc2ccc(N3CCC4(CCc5ccccc54)CC3)s2)cc1
Ki [1]: 8.2 nM
EC50 [2]: 8 nM
%max [3]: 50%
logP [18]: 5
pKa [4]: 3.4 to 7.9
metabolised at 0.5 h [19]: 98%
metabolised at 0.5 h [5]: 98%
metabolised at 0.5 h [6]: 93%
metabolised at 0.5 h [20]: 44%
K [7]: 0.109 h⁻¹
K [8]: 0.23 h⁻¹
clearance [9]: 517 to 717 mL/min
Vd [10]: 443 to 885 L
solubility [11]: 70 to 89 µM (≈ 34 to 43.2 µg/mL)
ED90 (Rattus norvegicus): 14.2 mg/kg
Drug metabolism [21]: Metabolite_Detected
Drug metabolism [12]: Metabolite_Detected
Drug metabolism [22]: Metabolite_Detected
Drug metabolism [13]: Metabolite_Detected
Drug metabolism [23]: Metabolite_Detected
Drug metabolism [14]: Metabolite_Detected
Drug metabolism [24]: Metabolite_Detected
Drug metabolism [25]: Metabolite_Detected
Drug metabolism [26]: Metabolite_Detected
